Measured values collected from several papers.

Cn1cnc2c1c(=O)n(CC(=O)Nc1c(Cl)cccc1Cl)c(=O)n2C
viability (Vero; cell growth or viability, MTT; 500 µg/mL): 25.3%

CCNc1nc(Nc2ccc(F)c(Cl)c2)c2ccccc2n1
viability (Vero; cell growth or viability, MTT; 250 µg/mL): 20.6%

COc1cc(C(=O)NC2CCN(C)CC2)c(F)cc1Nc1ncc(C(F)(F)F)c(Oc2cccc3c2C(=O)N(C)C3)n1
Vd/F (human, plasma; oral, 200 mg, multiple doses, once daily, patients): 290 L

CCOC(=O)C1CCCN1C(=O)c1ccc(NCc2cnc3nc(N)nc(N)c3n2)cc1 (centres unmarked)
inhibition (Cytochrome P450 1A2 (CYP1A2, Homo sapiens, UniProt P05177); enzyme activity, inhibitor, luciferase; 10 µM): -16%

Cc1cc(Nc2cc(N3CCN(C)CC3)nc(/C=C/c3ccccc3)n2)n[nH]1
Vd/F (human, plasma; oral, 60 mg/m², patients): 1710 L

O=S(=O)(NNc1nnc(Cl)c2ccccc12)c1ccc(F)cc1
viability (Vero; cell growth or viability, MTT; 62.5 µg/mL): 88.2%

CC(C)(C)c1ccc(O)c(CN(Cc2cc(C(C)(C)C)ccc2O)C2CCC(NC(N)=O)CC2)c1 (centres unmarked)
Cmax (male C57BL/6 mouse, plasma; intraperitoneal, 25 mg/kg, single dose): 3620 ng/mL

COC(=O)C1CCN(C(=O)c2ccc(NCc3cnc4nc(N)nc(N)c4n3)cn2)CC1
inhibition (Cytochrome P450 3A4 (CYP3A4, Homo sapiens, UniProt P08684); enzyme activity, inhibitor, luciferase; 10 µM): -7.93%
